Test results taken from ChEMBL document CHEMBL1154807, “Synthesis and antibacterial activity of novel 3-O-carbamoyl derivatives of clarithromycin and 11,12-cyclic carbonate azithromycin” (2010).
Values after ≈ are worked out from the molar mass of the structure shown.

Tests used:
Type in all cases: functional
Streptococcus pyogenes = test: Antibacterial activity against erythromycin-susceptible Streptococcus pyogenes by standard dilution assay
Streptococcus pneumoniae [1] = test: Antibacterial activity against erythromycin-resistant Streptococcus pneumoniae A22072 by standard dilution assay
Outline: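 Readout is minimal inhibitory concentration (MIC). The strain carries mef-encoded erythromycin resistance. It was tested within a six-strain Gram-positive panel alongside clarithromycin and azithromycin references.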

Streptococcus pneumoniae [2] = test: Antibacterial activity against erythromycin-resistant Streptococcus pneumoniae AB11 by standard dilution assay
Outline: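 Readout is minimal inhibitory concentration (MIC). The strain carries both erm- and mef-encoded erythromycin resistance. It was tested within a six-strain Gram-positive panel alongside clarithromycin and azithromycin references.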

Streptococcus pneumoniae [3] = test: Antibacterial activity against erythromycin-resistant Streptococcus pneumoniae B1 by standard dilution assay
Outline: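 Readout is minimal inhibitory concentration (MIC). Erythromycin resistance in this strain is erm-encoded. It was tested within a six-strain Gram-positive panel alongside clarithromycin and azithromycin references.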

Staphylococcus aureus = test: Antibacterial activity against erythromycin-susceptible Staphylococcus aureus ATCC 25923 by standard dilution assay
Streptococcus pneumoniae [4] = test: Antibacterial activity against erythromycin-susceptible Streptococcus pneumoniae ATCC 49619 by standard dilution assay
Outline: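 MIC read-out, determined against a panel of six Gram-positive strains: three erythromycin-susceptible and three erythromycin-resistant S. pneumoniae (erm, mef, or erm plus mef). Clarithromycin and azithromycin were run alongside as reference macrolides.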

Row | SMILES | MIC (Streptococcus pyogenes) [µg/mL] | MIC (Streptococcus pneumoniae [1]) [µg/mL] | MIC (Streptococcus pneumoniae [2]) [µg/mL] | MIC (Streptococcus pneumoniae [3]) [µg/mL] | MIC (Staphylococcus aureus) [µg/mL] | MIC (Streptococcus pneumoniae [4]) [µg/mL]
1 | CC[C@H]1OC(=O)[C@H](C)[C@@H](O[C@H]2C[C@@](C)(OC)[C@@H](O)[C@H](C)O2)[C@H](C)[C@@H](O[C@@H]2O[C@H](C)C[C@H](N(C)C)[C@H]2O)[C@](C)(OC)C[C@@H](C)C(=O)[C@H](C)[C@@H](O)[C@]1(C)O [CLARITHROMYCIN] | 0.12 (≈ 0.16 µM) | 4 (≈ 5.35 µM) | 128 (≈ 171 µM) | 64 (≈ 85.6 µM) | 0.12 (≈ 0.16 µM) | 0.03 (≈ 0.0401 µM)
2 | CC[C@H]1OC(=O)[C@H](C)[C@@H](O)[C@H](C)[C@@H](O[C@@H]2O[C@H](C)C[C@H](N(C)C)[C@H]2OC(C)=O)[C@@](C)(OC)C[C@@H](C)C(=O)[C@H](C)[C@@H](O)[C@]1(C)O | 128 (≈ 203 µM) | 128 (≈ 203 µM) | 256 (≈ 405 µM) | 128 (≈ 203 µM) | 128 (≈ 203 µM) | 128 (≈ 203 µM)
3 | CCCCCNC(=O)O[C@H]1[C@H](C)[C@@H](O[C@@H]2O[C@H](C)C[C@H](N(C)C)[C@H]2O)[C@](C)(O)C[C@@H](C)CN(C)[C@H](C)[C@H]2OC(=O)O[C@]2(C)[C@@H](CC)OC(=O)[C@@H]1C | 16 (≈ 21.9 µM) | 64 (≈ 87.7 µM) | 32 (≈ 43.8 µM) | 32 (≈ 43.8 µM) | 64 (≈ 87.7 µM) | 4 (≈ 5.48 µM)
4 | CC[C@H]1OC(=O)[C@H](C)[C@@H](O[C@H]2C[C@@](C)(OC)[C@@H](O)[C@H](C)O2)[C@H](C)[C@@H](O[C@@H]2O[C@H](C)C[C@H](N(C)C)[C@H]2O)[C@](C)(O)C[C@@H](C)CN(C)[C@H](C)[C@@H](O)[C@]1(C)O [AZITHROMYCIN] | 0.12 (≈ 0.16 µM) | 4 (≈ 5.34 µM) | 256 (≈ 342 µM) | 128 (≈ 171 µM) | 0.25 (≈ 0.334 µM) | 0.03 (≈ 0.0401 µM)
5 | CC[C@H]1OC(=O)[C@H](C)[C@@H](OC(=O)NCCc2ccccc2Cl)[C@H](C)[C@@H](O[C@@H]2O[C@H](C)C[C@H](N(C)C)[C@H]2O)[C@](C)(O)C[C@@H](C)CN(C)[C@H](C)[C@H]2OC(=O)O[C@@]21C | 8 (≈ 10 µM) | 16 (≈ 20 µM) | 8 (≈ 10 µM) | 32 (≈ 40.1 µM) | 32 (≈ 40.1 µM) | 4 (≈ 5.01 µM)
6 | CC[C@H]1OC(=O)[C@H](C)[C@@H](OC(=O)NCCc2ccccc2)[C@H](C)[C@@H](O[C@@H]2O[C@H](C)C[C@H](N(C)C)[C@H]2O)[C@](C)(O)C[C@@H](C)CN(C)[C@H](C)[C@H]2OC(=O)O[C@@]21C | 8 (≈ 10.5 µM) | 64 (≈ 83.8 µM) | 32 (≈ 41.9 µM) | 64 (≈ 83.8 µM) | 64 (≈ 83.8 µM) | 4 (≈ 5.24 µM)
7 | CC[C@H]1OC(=O)[C@H](C)[C@@H](O)[C@H](C)[C@@H](O[C@@H]2O[C@H](C)C[C@H](N(C)C)[C@H]2OC(C)=O)[C@](C)(O)C[C@@H](C)CN(C)[C@H](C)[C@@H](O)[C@]1(C)O | 128 (≈ 202 µM) | 128 (≈ 202 µM) | 256 (≈ 405 µM) | 128 (≈ 202 µM) | 128 (≈ 202 µM) | 128 (≈ 202 µM)
8 | CC[C@H]1OC(=O)[C@H](C)[C@@H](OC(=O)NCc2ccccc2)[C@H](C)[C@@H](O[C@@H]2O[C@H](C)C[C@H](N(C)C)[C@H]2O)[C@](C)(O)C[C@@H](C)CN(C)[C@H](C)[C@H]2OC(=O)O[C@@]21C | 32 (≈ 42.7 µM) | 128 (≈ 171 µM) | 64 (≈ 85.3 µM) | 64 (≈ 85.3 µM) | 64 (≈ 85.3 µM) | 16 (≈ 21.3 µM)
9 | CC[C@H]1OC(=O)[C@H](C)[C@@H](OC(=O)NCc2ccc(OC)cc2)[C@H](C)[C@@H](O[C@@H]2O[C@H](C)C[C@H](N(C)C)[C@H]2O)[C@](C)(O)C[C@@H](C)CN(C)[C@H](C)[C@H]2OC(=O)O[C@@]21C | 16 (≈ 20.5 µM) | 128 (≈ 164 µM) | 64 (≈ 82.1 µM) | 64 (≈ 82.1 µM) | 128 (≈ 164 µM) | 8 (≈ 10.3 µM)
10 | CC[C@H]1OC(=O)[C@H](C)[C@@H](OC(=O)NCc2ccc(F)cc2)[C@H](C)[C@@H](O[C@@H]2O[C@H](C)C[C@H](N(C)C)[C@H]2O)[C@](C)(O)C[C@@H](C)CN(C)[C@H](C)[C@H]2OC(=O)O[C@@]21C | 16 (≈ 20.8 µM) | 32 (≈ 41.7 µM) | 64 (≈ 83.3 µM) | 64 (≈ 83.3 µM) | 64 (≈ 83.3 µM) | 4 (≈ 5.21 µM)
11 | CCCCNC(=O)O[C@H]1[C@H](C)[C@@H](O[C@@H]2O[C@H](C)C[C@H](N(C)C)[C@H]2O)[C@](C)(O)C[C@@H](C)CN(C)[C@H](C)[C@H]2OC(=O)O[C@]2(C)[C@@H](CC)OC(=O)[C@@H]1C | 8 (≈ 11.2 µM) | 128 (≈ 179 µM) | 32 (≈ 44.7 µM) | 64 (≈ 89.4 µM) | 64 (≈ 89.4 µM) | 8 (≈ 11.2 µM)
